Screening data as filed in PubChem.
HUVEC inhibit: inhibitors of HUVEC proliferation, primary screen, cell-based, 384-well. CellTiter-Glo luminescence, 72 h; active compounds read low. viability, % at 10 µM (by protocol). hit rate 1.1% among 86,000;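 active = viability at or below 30%; inactive = viability above 30%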
tolC growth inh: growth inhibitors of E. coli tolC mutant, primary screen, strain BW25113 ΔtolC::kan, 384-well. OD615. growth inhibition, % at 10 µM (by protocol). hit rate 2.2% among 65,000;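 active = growth inhibition at or above a cutoff equal to the mean over every tested compound plus 3 SD, cut at about 60% in these data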;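 note: growth measured after 20 h incubation at 37 °C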
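System: E. coli ΔtolC::kan strain BW25113; Buffer or medium: LB broth supplemented with 50 µg/mL kanamycin; Compound: 10 µM final, single dose; Incubation: bacterial growth with compound for 20 h at 37 °C; Signal: A615 absorbance measurement; Evaluation: growth inhibition in percent.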
Jurkat viability: cytotoxicity toward Jurkat T cells, primary screen, cytotoxicity control, cell-based, Jurkat E6.1, 60K MLSMR library; inhibition, % at 4 µM; AID 463, 2006; Jurkat E6.1 viability, ATP luminescence, 48 h; hit rate 1.2% among 56,000;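 active = inhibition above the mean inhibition of all tested compounds plus 3 SD, cut at about 28% in these data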
Lung fibro prol: antiproliferative effect on LL 47 fibroblasts – human, LL 47 cells, CellTiter-Glo luminescence, primary screen; LL 47 human lung fibroblast viability, ATP luminescence; active compounds read low; viability, % at 10 µM; hit rate 1.1% among 85,000; AID 719, 2007;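 active = viability at or below 50% in the single dose screen; inactive = viability above 50%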;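 note: compound exposure lasted 72 h before the ATP readout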
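test system = LL 47 human lung fibroblasts | amount = 1,150 fibroblasts seeded per well | medium = 15% FBS in IMEM | times = overnight cell rest, 72 h compound treatment at 37 °C | measured by = CellTiter-Glo luminescence measuring cellular ATP | read-out = viability percentage against median untreated-cell control | benchmarks = cell-only wells, no compound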
Ecoli WT expand: growth inhibitors of wild-type E. coli, primary screen, strain BW25113, expanded library, OD600 | growth inhibition, % at 100 µM | hit rate 0.15% among 98,000 | OD600 absorbance;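 active = growth inhibition above about 50% at one test dose, limit read from the data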;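 note: growth measured after 20 h incubation at 37 °C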
H69AR inhibit: proliferation blockers of H69AR lung cancer cells, primary screen, cell-based, human, 86K library. hit rate 6% among 85,000. H69AR lung tumor viability, ATP luminescence, 72 h; active compounds read low. AID 598, 2007. viability, % at 10 µM;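 active = viability at or below 40%; inactive = viability above 40%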;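 note: multidrug resistant small cell line overexpressing MRP-1 efflux transporter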
Numbers stand for hits; - = inactive; . = no result given. The list is not random: actives were taken first. Their share in the collection is about 6.4%.

SMILES	HUVEC inhibit	tolC growth inh	Jurkat viability	Lung fibro prol	Ecoli WT expand	H69AR inhibit
CC(=O)Oc1c(Cl)c(N2CCOCC2)c(OC(C)=O)c2ccccc12	-	-	-	-	-	1.9
Cc1ccc(C)n1NC(=O)c1ccccc1O	-	.	.	45	-	29
CCOCCn1c(CN(Cc2ccccc2)Cc2ccccc2)nc2c1c(=O)n(C)c(=O)n2C	-	68	-	-	-	-
O=C(Nc1ccc(S(=O)(=O)N2CCCCC2)cc1)c1ccccc1Cl	-	.	.	-	-	-
CCn1c(SCC(N)=O)nnc1-c1ccc2[nH]c(C)c(C)c2c1	-	-	-	-	-	-
COC(=O)c1ccccc1NC(=O)c1cccc(NC(=O)c2ccc(Br)o2)c1C	-	-	-	-	-	-
COC(=O)C1CCN(C(=O)c2c(-c3ccccc3Cl)noc2C)CC1	-	-	-	-	-	-
O=C(c1ccccc1)c1nc[nH]c1C(=O)Nc1ccccc1	-	-	-	-	-	24.2
Cc1ccc(C(=O)C(C)OC(=O)C2CC(=O)N(C3CCCCC3)C2)cc1 (centres undefined)	-	-	-	-	-	-
COc1ccccc1-c1c(C)nn2c(N3CCC4(CC3)OCCO4)cc(C)nc12	-	-	-	-	-	-
CCN(CC)c1ccc(NC(=O)Nc2cccc(C(C)=O)c2)cc1	-	-	-	-	-	-
COc1cccc(-n2nnnc2SCC(=O)Nc2nc3c(s2)CCCC3)c1	-	.	.	-	.	-
O=C(Nc1ccccc1)N(CCCN1CCOCC1)Cc1cc2cc3c(cc2[nH]c1=O)OCCO3	-	-	-	-	-	-
C#CCN(C#N)c1nc(NCC)nc(NC(C)C)n1	-	-	-	-	-	-
O=C(CC(=O)c1cc(Cl)ccc1O)c1ccccc1	-	97	-	40	-	11
Cc1ccc(-n2ncc3c(=O)[nH]c(SCC(=O)N4CCOCC4)nc32)cc1	-	-	-	-	-	-
CCN(CC)c1ccc(C2Nc3cccc4cccc(c34)N2)c(O)c1	-	-	.	-	.	19
Cc1ccc(C(=O)CSc2nnc(-c3c[nH]c4ccccc34)o2)cc1	.	.	.	.	-	.
NC(=O)C1CCN(C(=O)COc2cccc3ccccc23)CC1	-	.	.	-	-	-
CC(=O)n1c(Cl)c(NC(=O)CCl)c2ccccc21	-	.	.	-	-	1.5
C#CCOC(=O)c1ccccc1C(=O)n1nnc2ccccc21	-	-	-	-	-	38.2
O=C(CN1C(=O)CCC1=O)Nc1ccc(Br)cc1	-	-	-	-	-	40
CCc1ccc(C2=CC(c3cc(Br)ccc3F)n3ncnc3N2)cc1 (centres undefined)	-	.	.	-	.	17.9
Cc1cnc(C(=O)Nc2cccc(-c3nnc4n3CCCCC4)c2)cn1	-	-	-	-	.	-
O=C(Nc1ccccc1)N1CCC(c2nc(-c3ccc(S(=O)(=O)N4CCOCC4)cc3)no2)CC1	-	-	33	-	-	-
SMILES	HUVEC inhibit	tolC growth inh	Jurkat viability	Lung fibro prol	Ecoli WT expand	H69AR inhibit
O=C(Nc1sc2c(c1C(=O)NC1CC1)CCCCCC2)c1ccco1	-	-	-	-	-	30.1
COC(=O)c1[nH]c2ccc(C)cc2c1NS(=O)(=O)c1ccc(F)c(C)c1	-	96	-	-	-	-
Cn1c(C(=O)NC2CCCCCC2)cc2c(=O)n(C)c3ccccc3c21	-	-	-	-	-	12
CCOCCCN1CC(C(=O)NCCc2ccc(C)cc2)CC1=O (centres undefined)	-	-	-	-	-	-
Cc1[nH]nc(-c2ccc(O)cc2O)c1Oc1ccccc1	-	-	.	-	-	36
CCn1cc(C(=O)O)c(=O)c2cc(OC)ccc21	-	96.5	-	-	-	-
CSc1nc2ccc(S(=O)(=O)N(C)C)cc2s1	-	.	.	-	-	-
Cc1ccsc1C1Nc2ccc3ncccc3c2C2=C1C(=O)CCC2 (centres undefined)	.	.	.	.	-	.
CCCn1c(CNc2ccccc2O)nc2ccccc21	-	-	-	-	-	27
COc1ccc(S(=O)(=O)N2CCCN(CC(=O)Nc3ccc(OC)c(Cl)c3)CC2)cc1	-	-	-	-	-	2.1
O=C(c1cccs1)n1nc(-c2ccc(Cl)cc2)nc1NCc1ccco1	-	.	.	-	-	-
